# Assay results reported in article PMC7869823 (Bioorganic & medicinal chemistry, 2020).
# “And” between values parts separate entries of the source, which are not always exact repeats. Equal entries are not always repeated.
# How the values were obtained:
# [1] = tested on: NAADP 23–24 kDa binding protein(s); details: cited from earlier work
# cultured human cells = details: low concentrations, microinjected; cited from earlier work
# [2] = tested on: sea urchin NAADP receptor; assay: Sub-threshold receptor desensitization in sea urchin egg homogenates; type: biochemical; details: compared to NAADP
# How it was run: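 Sea urchin egg homogenates were exposed to increasing sub-threshold concentrations of test compound or NAADP, and time-dependent desensitization was probed by subsequent addition of 1 μM NAADP. Ca2+ release was read as peak fluo-3 fluorescence. IC50 was derived from the concentration-response and compared with that of NAADP.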
# [3] = biological target: sea urchin NAADP receptor; assay: Ca2+ release in sea urchin egg homogenates; type: biochemical; details: compared to NAADP
SMILES,photolabeling of NAADP binding protein(s) [1],Ca2+ release in cultured human cells (cultured human cells),decrease in desensitization potency relative to NAADP [2],EC50 relative to NAADP (fold greater / fold less potent as an agonist) [3]
"C#Cc1nc2c(N)ncnc2n1[C@@H]1O[C@H](COP(=O)(O)OP(=O)(O)OC[C@H]2O[C@@H]([n+]3cc(N=[N+]=[N-])cc(C(=O)[O-])c3)[C@H](O)[C@@H]2O)[C@@H](O)[C@H]1OP(=O)(O)O [Compound 9, 5-N3-8-Ethynyl-NAADP]",specifically photolabel NAADP 23–24 kDa binding protein(s),elicit Ca^2+ release,–,–
"C#Cc1nc2c(N)ncnc2n1[C@@H]1O[C@H](COP(=O)(O)OP(=O)(O)OC[C@H]2O[C@@H]([n+]3cccc(C(=O)[O-])c3)[C@H](O)[C@@H]2O)[C@@H](O)[C@H]1OP(=O)(O)O [Compound 8, 8-Ethynyl-NAADP]",–,–,86 fold and 90 fold,89 fold and 90 fold
